Here are results for 40 compounds from ChEMBL document CHEMBL1142997 (J Med Chem, 2007).

A value given as a limit tells only on which side of the number the result lay.

The target of experiment [1] is T1, Hydroxycarboxylic acid receptor 3 (Homo sapiens, UniProt P49019). Description: Activity at GPR109b in CHO cells assessed as inhibition of forskolin-induced cAMP generation. It is filed as functional, cell-based. An outline of the steps: (§1)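 Whole-cell adenylyl cyclase FlashPlate cAMP assay on a stable receptor clone (positive clones picked by anti-HA immunostaining). Each well held 50 000 cells, stimulated with 5 µM forskolin. Normalisation: forskolin-stimulated cAMP set at 100%, cAMP from cells without forskolin at 200%. Potency reported as EC50 with number of determinations (n).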
T1 sequence (P49019 whole entry): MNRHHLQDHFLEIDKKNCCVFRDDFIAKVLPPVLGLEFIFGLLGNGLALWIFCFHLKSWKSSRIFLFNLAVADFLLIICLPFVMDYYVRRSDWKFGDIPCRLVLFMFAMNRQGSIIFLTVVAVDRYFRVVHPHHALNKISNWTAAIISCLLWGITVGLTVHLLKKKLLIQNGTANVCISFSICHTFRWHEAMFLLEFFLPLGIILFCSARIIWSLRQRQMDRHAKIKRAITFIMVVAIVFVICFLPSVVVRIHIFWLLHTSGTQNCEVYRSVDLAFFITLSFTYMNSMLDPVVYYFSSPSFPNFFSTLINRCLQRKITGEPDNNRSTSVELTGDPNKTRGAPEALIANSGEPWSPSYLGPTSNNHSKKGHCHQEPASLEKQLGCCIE

The target of experiment [2] is T1, Hydroxycarboxylic acid receptor 3. The experiment in a line: Activity at GPR109b in CHO cells assessed as inhibition of forskolin-induced cAMP generation upto 100 uM. The experiment is classed as functional, cell-based. The arrangement: scale not given: the % may be the effect or the level left. An outline of the steps:
as §1

For the next experiment, the species on record is Homo sapiens. Description: Selectivity for GPR109a over GPR109b. The experiment is classed as functional. An outline of the steps: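 Whole-cell cAMP (adenylyl cyclase activation) FlashPlate assay on stable clones expressing GPR109a or GPR109b; clones picked by anti-HA immunostaining. Each clone was optimized separately, using 50 000 cells per well and 5 µM forskolin stimulation. Forskolin-stimulated cAMP was set as 100% and unstimulated cAMP as 200%. Agonist EC50 was measured at each receptor.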

What is called EC50 is the midpoint of the concentration-response curve. Consider `CC1(c2csc(Br)c2)OC(C(=O)O)=CC1=O` (stereo in doubt; 5ai), for which, in experiment [1], the EC50 is 1.5 µM (agonist).
On the same count and under the same terms, then `Cc1csc(C2(C)OC(C(=O)O)=CC2=O)c1` (stereo not given), with 1.8 µM (agonist); and `CC1(c2ccc(F)cc2)OC(C(=O)O)=CC1=O` (stereo not given), with 9.9 µM (agonist).
With `CC1(c2ccncc2)OC(C(=O)O)=CC1=O` (stereo not given), the Activity in experiment [2] is less than 50%.
`CC1(c2cccc(Br)c2)OC(C(=O)O)=CC1=O` (stereo in doubt; 5u): the EC50 in experiment [1] is 4.9 µM (agonist).
For `CC1(c2cc(Cl)ccc2Cl)OC(C(=O)O)=CC1=O` (stereo not given), the Activity in experiment [2] was less than 50%.
On the same count and under the same terms, then `COc1cccc(C2(C)OC(C(=O)O)=CC2=O)c1` (stereo not given), with less than 50%.
As for `Cc1sc(C2(C)OC(C(=O)O)=CC2=O)cc1Br` (stereo not given), the EC50 in experiment [1] was 10.4 µM (agonist).
The same measure, in the same setting: then `CC1(c2csc(Cl)c2)OC(C(=O)O)=CC1=O` (stereo in doubt; (-)-5ah), with 16 µM (agonist); and `CC1(c2csc(Br)c2)OC(C(=O)O)=CC1=O` (stereo in doubt; (+)-5ai), with 0.37 µM (agonist); and `CC1(c2ccc(F)c(F)c2)OC(C(=O)O)=CC1=O` (stereo not given), with 19 µM (agonist).
On the same count and under the same terms, under `CC1(c2cccc(Cl)c2)OC(C(=O)O)=CC1=O` (stereo not given) stands 22 µM (agonist).
Take `CC1(C2=CCCC2)OC(C(=O)O)=CC1=O` (stereo not given): in experiment [1], the EC50 is on record as 5.1 µM (agonist).
Still for that read-out and setting: then `Cc1cc(C2(C)OC(C(=O)O)=CC2=O)cs1` (stereo in doubt; (-)-5aj), with 5 µM (agonist).
As for `CC1(c2ccccc2)OC(C(=O)O)=CC1=O` (stereo in doubt; 5a), the Selectivity ratio in the experiment listed under Homo sapiens is 3.
As for `CC1(c2cccc(I)c2)OC(C(=O)O)=CC1=O` (stereo not given), in experiment [1], the 50% effective concentration (EC50) is 5.1 µM (agonist).
With `CCc1cccc(C2(C)OC(C(=O)O)=CC2=O)c1` (stereo not given), in experiment [1], the concentration giving a half-maximal response (EC50) is reported as 6.2 µM (agonist).
With `CC1(c2cc(Br)cs2)OC(C(=O)O)=CC1=O` (stereo not given), the concentration for a half-maximal effect (EC50) in experiment [1] was 4.1 µM (agonist).
On the same count and under the same terms, then `CC1(c2c(F)cccc2F)OC(C(=O)O)=CC1=O` (stereo not given), with 36 µM (agonist).
Turning to `CC1(c2cccnc2)OC(C(=O)O)=CC1=O` (stereo not given), in experiment [2], the Activity was less than 50%.
Consider `CC1(c2ccsc2)OC(C(=O)O)=CC1=O` (stereo not given), for which the EC50 in experiment [1] is 4.2 µM (agonist).
With `CC1(c2ccc(F)cc2F)OC(C(=O)O)=CC1=O` (stereo not given), in experiment [1], the concentration giving a half-maximal response (EC50) is reported as 24 µM (agonist).
As for `CC1(c2cccc(C(F)(F)F)c2)OC(C(=O)O)=CC1=O` (stereo not given), the EC50 in experiment [1] is 12.6 µM (agonist).
For `CC1(c2csc(Cl)c2)OC(C(=O)O)=CC1=O` (stereo in doubt; 5ah), the 50% effective concentration (EC50) in experiment [1] is 1.7 µM (agonist).
In the case of `Cc1cccc(C2(C)OC(C(=O)O)=CC2=O)c1` (stereo not given), the Activity in experiment [2] was less than 50%.
In the case of `CC1(c2ccccc2)OC(C(=O)O)=CC1=O` (single isomer, unassigned; (-)), the Activity in experiment [2] was less than 50%.
Same read-out and setting: then `O=C(O)c1cccnc1`, with less than 50%; and `Cc1cnc(C(=O)O)c[n+]1[O-]`, with less than 50%.
For the compound `Cc1cc(C2(C)OC(C(=O)O)=CC2=O)cs1` (stereo in doubt; 5aj), in experiment [1], the EC50 was 0.18 µM (agonist).
In the case of `O=C(O)C1=CC(=O)C2(CCc3ccccc32)O1` (stereo not given), the Activity in experiment [2] was less than 50%.
Consider `CC1(c2ccccc2)OC(C(=O)O)=CC1=O` (stereo in doubt; (+)-5a) [ACIFRAN], for which the concentration for a half-maximal effect (EC50) in experiment [1] is 3 µM (agonist).
`CC1(c2csc(Cl)c2)OC(C(=O)O)=CC1=O` (single isomer, unassigned; (+)): the EC50 in experiment [1] was 0.69 µM (agonist).
With `CC1(c2cccc(Br)c2)OC(C(=O)O)=CC1=O` (single isomer, unassigned; (+)), the half-maximal effective concentration (EC50) in experiment [1] is given as 14 µM (agonist).
`CC1(c2ccc(Cl)s2)OC(C(=O)O)=CC1=O` (stereo not given): in experiment [1], the concentration giving a half-maximal response (EC50) is 3.7 µM (agonist).
Consider `CC1(c2ccco2)OC(C(=O)O)=CC1=O` (stereo not given), for which the Activity in experiment [2] was less than 50%.
Consider `Cc1ccc(C2(C)OC(C(=O)O)=CC2=O)s1` (stereo not given), for which the EC50 in experiment [1] is 0.27 µM (agonist).
On the same count and under the same terms, under `Cc1cc(C2(C)OC(C(=O)O)=CC2=O)cs1` (single isomer, unassigned; (+)) stands 0.18 µM (agonist); under `CC1(c2cc(F)cc(F)c2)OC(C(=O)O)=CC1=O` (stereo not given), 33 µM (agonist).
Same read-out and setting: then `CCC1(c2ccccc2)OC(C(=O)O)=CC1=O` (stereo not given), with 4.8 µM (agonist); and `CC1(c2ccccc2)OC(C(=O)O)=CC1=O` (stereo in doubt; 5a) [ACIFRAN], with 4.2 µM (agonist).
